Where a chain is given by its changes, count along the chain named. “Also recorded” adds a separate entry of the source.
Experiments:
Type in all cases: cell-based, C. elegans
GluClβ A17′G = GluClβ A17′G (Caenorhabditis elegans, UniProt Q17328, A294G); experiment: two-electrode voltage clamp, Xenopus laevis oocytes; details: glutamate
Procedure, shortened: (§1)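 C. elegans GluClβ (mammalian codon-optimised) in pGEMhe, mutated by QuikChange; T7 mRNA. […] Voltage clamp at −60 mV in Ca-free ND96, pH 7.5. […] Peak currents taken from baseline, normalised, averaged per concentration, and fit to Hill equation (EC50, nH).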

GluClβ T13′A = biological target: T1, GluClβ T13′A (Caenorhabditis elegans, UniProt Q17328, T290A); experiment: two-electrode voltage clamp, Xenopus laevis oocytes; details: glutamate
T1 sequence (Q17328 23-434 T290A): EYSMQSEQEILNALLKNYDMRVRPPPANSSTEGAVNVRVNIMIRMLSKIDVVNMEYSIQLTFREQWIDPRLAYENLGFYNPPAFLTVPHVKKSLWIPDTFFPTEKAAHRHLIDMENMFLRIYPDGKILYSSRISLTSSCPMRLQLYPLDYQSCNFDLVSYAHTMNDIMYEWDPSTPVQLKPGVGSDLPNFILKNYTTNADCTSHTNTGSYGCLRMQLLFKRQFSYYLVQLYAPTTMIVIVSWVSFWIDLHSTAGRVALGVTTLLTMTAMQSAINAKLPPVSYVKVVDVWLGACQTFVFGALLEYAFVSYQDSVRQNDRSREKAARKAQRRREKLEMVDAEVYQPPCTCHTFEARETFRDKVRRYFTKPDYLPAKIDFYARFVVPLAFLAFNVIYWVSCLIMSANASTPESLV

GluClβ A17′T = biological target: T2, GluClβ A17′T (Caenorhabditis elegans, UniProt Q17328, A294T); experiment: as above; details: glutamate
T2 sequence (Q17328 23-434 A294T): T1 sequence (Q17328 23-434 T290A) with A268T, A272T

GluClβ L9′F = GluClβ L9′F (Caenorhabditis elegans, UniProt Q17328, L286F); experiment: two-electrode voltage clamp, Xenopus laevis oocytes; details: glutamate
Procedure, shortened: as §1

GluClβ T6′S, Y156A = GluClβ T6′S, Y156A (Caenorhabditis elegans, UniProt Q17328, T283S/Y182A); experiment: as above; details: glutamate
Procedure, shortened: as §1

GluClβ T6′A = GluClβ T6′A (Caenorhabditis elegans, UniProt Q17328, T283A); experiment: as above; details: glutamate
Procedure, shortened: as §1

GluClβ A2′T = GluClβ A2′T (Caenorhabditis elegans, UniProt Q17328, A279T); experiment: as above; details: glutamate
Procedure, shortened: as §1

[1] = system: GluClβ with α signal peptide, T6′S, Y156TAG Cha; experiment: two-electrode voltage clamp, Xenopus laevis oocytes, nonsense suppression; details: glutamate
Procedure, shortened: (§2)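 Site-specific TAG codon, read by 74mer THG73 tRNA ligated to dCA-acylated amino acid; NVOC removed by 5 min xenon-lamp irradiation just before injection. Oocytes coinjected with 37.5 ng mRNA plus ~1 μg/μL tRNA at 48 and 24 h pre-recording; unacylated 76mer tRNA served as read-through control.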

[2] = biological target: GluClβ with α signal peptide, T6′S (Caenorhabditis elegans, UniProt Q17328, T283S); experiment: two-electrode voltage clamp, Xenopus laevis oocytes; details: glutamate
Procedure, shortened: as §1

[3] = system: GluClβ with α signal sequence, T6’S, Y206 F2-Phe (3,5-F2–Phe); experiment: two-electrode voltage clamp, Xenopus laevis oocytes, nonsense suppression; details: glutamate; no plateau at 100 mM
Procedure, shortened: as §2

GluClβ T6′S, R59A = GluClβ T6′S, R59A (Caenorhabditis elegans, UniProt Q17328, R85A/T283S); experiment: two-electrode voltage clamp, Xenopus laevis oocytes; details: glutamate
Procedure, shortened: as §1

GluClβ T6′S = GluClβ T6′S (Caenorhabditis elegans, UniProt Q17328, T283S); experiment: two-electrode voltage clamp, Xenopus laevis oocytes; details: glutamate
GluClβ T6′S, Y206TAG Phe = biological target: T3, GluClβ T6′S, Y206TAG Phe (Caenorhabditis elegans, UniProt Q17328, T283S/Y232F); experiment: two-electrode voltage clamp, Xenopus laevis oocytes, nonsense suppression; details: glutamate
T3 sequence (Q17328 23-434 Y232F/T283S): T1 sequence (Q17328 23-434 T290A) with Y210F, T261S, A268T
Procedure, shortened: as §2

GluClβ T6′S, S126A = GluClβ T6′S, S126A (Caenorhabditis elegans, UniProt Q17328, S152A/T283S); experiment: two-electrode voltage clamp, Xenopus laevis oocytes; details: glutamate
[4] = system: GluClβ with α signal peptide, T6′S, F96TAG F3–Phe; experiment: two-electrode voltage clamp, Xenopus laevis oocytes, nonsense suppression; details: glutamate
[5] = system: GluClβ with α signal peptide, T6′S, F96TAG F1–Phe; experiment: as above; details: glutamate

GluClβ T6′A, sequence (Q17328 23-434 T283A): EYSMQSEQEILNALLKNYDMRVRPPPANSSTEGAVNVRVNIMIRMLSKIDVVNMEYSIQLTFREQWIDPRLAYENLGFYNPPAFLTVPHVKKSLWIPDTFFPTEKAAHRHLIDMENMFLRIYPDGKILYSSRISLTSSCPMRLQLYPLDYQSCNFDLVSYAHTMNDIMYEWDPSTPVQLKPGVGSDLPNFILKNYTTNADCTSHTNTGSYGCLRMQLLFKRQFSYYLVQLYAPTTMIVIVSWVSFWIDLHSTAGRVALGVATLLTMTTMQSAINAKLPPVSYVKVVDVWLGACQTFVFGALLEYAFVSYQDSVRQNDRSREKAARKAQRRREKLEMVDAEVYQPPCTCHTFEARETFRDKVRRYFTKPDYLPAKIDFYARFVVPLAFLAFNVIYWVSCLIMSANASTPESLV
GluClβ A2′T, sequence (Q17328 23-434 A279T): as the sequence (Q17328 23-434 T283A) above, with A257T, A261T counted along it
GluClβ T6′S, S126A, sequence (Q17328 23-434 S152A/T283S): as the sequence (Q17328 23-434 T283A) above, with S130A, A261S counted along it
GluClβ T6′S, sequence (Q17328 23-434 T283S): as the sequence (Q17328 23-434 T283A) above, with A261S counted along it
GluClβ with α signal peptide, T6′S, sequence (Q17328 23-434 T283S): as the sequence (Q17328 23-434 T283A) above, with A261S counted along it
GluClβ L9′F, sequence (Q17328 23-434 L286F): as the sequence (Q17328 23-434 T283A) above, with A261T, L264F counted along it
GluClβ T6′S, R59A, sequence (Q17328 23-434 R85A/T283S): as the sequence (Q17328 23-434 T283A) above, with R63A, A261S counted along it
GluClβ T6′S, Y156A, sequence (Q17328 23-434 Y182A/T283S): as the sequence (Q17328 23-434 T283A) above, with Y160A, A261S counted along it
GluClβ A17′G, sequence (Q17328 23-434 A294G): as the sequence (Q17328 23-434 T283A) above, with A261T, A272G counted along it

N[C@@H](CCC(=O)O)C(=O)O [glutamate]
EC50 (GluClβ A17′G): > 5 mM
EC50 (GluClβ T13′A): 38 ± 1 µM
Hill (GluClβ T13′A): 2.8 ± 0.1
Imax (GluClβ T13′A): 0.1–6 μA
EC50 (GluClβ A17′T): 58 ± 1 µM
Hill (GluClβ A17′T): 2.8 ± 0.1
Imax (GluClβ A17′T): 0.3–13 μA
EC50 (GluClβ L9′F): constitutively active
EC50 (GluClβ T6′S, Y156A): no response
EC50 (GluClβ T6′A): not functional; also recorded: very low response
EC50 (GluClβ A2′T): abolished glutamate-induced currents; also recorded: no response
EC50 [1]: no response
Hill [2]: 2.7 ± 0.2
EC50 [3]: > 100 mM
EC50 (GluClβ T6′S, R59A): no response
Hill (GluClβ T6′S): 2.4 ± 0.3
EC50 (GluClβ T6′S, Y206TAG Phe): 160 ± 10 µM
Hill (GluClβ T6′S, Y206TAG Phe): 3.0 ± 0.2
Imax (GluClβ T6′S, Y206TAG Phe): 0.07–0.30 μA
EC50 (GluClβ T6′S, S126A): 4.7 ± 0.1 mM
Hill (GluClβ T6′S, S126A): 2.5 ± 0.1
EC50 [4]: 39 ± 1 µM
Hill [4]: 2.4 ± 0.2
Imax [4]: 0.06–0.6 μA
EC50 [5]: 80 ± 2 µM
Hill [5]: 2.8 ± 0.2
Imax [5]: 0.1–0.5 μA
